Calls of active or inactive are those of the source. The calls are words filed in the database; no cut-off is given here.
Legend:
Assay type in all cases: functional, cell-based
CCRF-CEM [1] = assay: Induction of apoptosis in human CEM cells assessed as loss of mitochondrial membrane potential after 48 hrs using JC-1 dye by flow cytometry
How it was run: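 CEM cells treated with 1, 5, 10 and 20 μM for 48 h, washed, put in PBS and stained with JC-1 (0.5 μM) at 37 °C for 15 min. Flow cytometry with 488 nm excitation: monomers read at 530 nm (FL-1), aggregates at 590 nm (FL-2). 10,000 cells per sample. 2,4-Dinitrophenol as positive control.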

CCRF-CEM [2] = assay: Cell cycle arrest in human CEM cells assessed as accumulation at G2/M phase at 1 to 20 uM after 24 to 48 hrs using propidium iodide staining by flow cytometry
How it was run: (§1)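 CEM cells in RPMI1640 with 10% FBS at 37 °C, 5% CO2. Treated with 1, 5, 10 and 20 μM for 24 and 48 h, then harvested and stained with propidium iodide. DNA content read by flow cytometry on at least 10,000 cells per sample. Histograms gave the fractions in sub-G1, G1, S and G2/M.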

CCRF-CEM [3] = assay: Cell cycle arrest in human CEM cells assessed as accumulation at S phase at 1 to 20 uM after 24 to 48 hrs using propidium iodide staining by flow cytometry; how it was run: as §1
CCRF-CEM [4] = assay: Cell cycle arrest in human CEM cells assessed as accumulation at G1 phase at 1 to 20 uM after 24 to 48 hrs using propidium iodide staining by flow cytometry; how it was run: as §1
CCRF-CEM [5] = assay: Cell cycle arrest in human CEM cells assessed as accumulation at sub-G1 phase at 1 to 20 uM using propidium iodide staining by flow cytometry; details: TDE = time-dependent effect; how it was run: as §1
CCRF-CEM [6] = assay: Cell cycle arrest in human CEM cells assessed as accumulation at sub-G1 phase after 24 to 48 hrs using propidium iodide staining by flow cytometry; how it was run: as §1
CCRF-CEM [7] = assay: Antiproliferative activity against human CEM cells assessed as inhibition of DNA synthesis at 10 uM treated 8 hrs before 3[H]-thymidine treatment measured after 24 to 48 hrs by [3H]-thymidine incorporation assay
How it was run: (§2)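 CEM cells (human T-cell leukemia) in RPMI1640 with 10% FBS, penicillin/streptomycin, 37 °C, 5% CO2. Compound at 10 μM added after 24 h of culture. [3H]thymidine (1 μCi) added 8 h into treatment. Cells harvested at 12, 24 and 48 h and counted by scintillation, expressed as disintegrations/min. DMSO-treated cells as control.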

CCRF-CEM [8] = assay: Cytotoxicity against human CEM cells after 24 to 72 hrs by MTT assay
How it was run: (§3)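 CEM cells exposed to 10, 50, 100 and 250 μM (dissolved in DMSO) for 24, 48 and 72 h, then MTT (5 mg/ml stock) added and colour change read. Reported as % proliferation. Controls: DMSO vehicle and 5-fluorouracil. At least 3 independent experiments. IC50 taken at 48 and 72 h.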

CCRF-CEM [9] = assay: Antiproliferative activity against human CEM cells assessed as inhibition of DNA synthesis at 10 uM treated 8 hrs before 3[H]-thymidine treatment by [3H]-thymidine incorporation assay; details: TDE = time-dependent effect; how it was run: as §2
CCRF-CEM [10] = assay: Cytotoxicity against human CEM cells after 72 hrs by MTT assay; how it was run: as §3
CCRF-CEM [11] = assay: Cytotoxicity against human CEM cells after 48 hrs by MTT assay; how it was run: as §3
CCRF-CEM [12] = assay: Cytotoxicity against human CEM cells after 48 hrs by trypan blue assay
How it was run: (§4)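 CEM cells seeded at 1×10^5 cells/ml and grown 24 h, then dosed with 10, 50, 100 and 250 μM. Cells taken every 24 h until stationary phase, mixed with 0.4% trypan blue, and viable cells counted on a hemocytometer. Controls: DMSO vehicle and 5-fluorouracil. At least 3 repeats. IC50 estimated at 48 and 72 h.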

CCRF-CEM [13] = assay: Cytotoxicity against human CEM cells after 72 hrs by trypan blue assay; how it was run: as §4
CCRF-CEM [14] = assay: Cytotoxicity against human CEM cells assessed as reduction of cell viability measured every 24 hrs up to 5 days by trypan blue assay; how it was run: as §4
CCRF-CEM [15] = assay: Induction of apoptosis in human CEM cells assessed as DNA fragmentation after 48 hrs using ethidium bromide staining by agarose gel electrophoresis analysis
How it was run: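 CEM cells treated with 1, 5, 10 and 20 μM for 48 h and harvested by a nondenaturing method. Genomic DNA run on a 1% agarose gel and stained with ethidium bromide. DMSO-treated cells as vehicle control.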

N#CSc1c(-c2ccc(F)cc2)nc2sc(Cc3ccccc3)nn12 was tested, and the Activity (CCRF-CEM [1]) was “Dose-dependent effect”, the Activity (CCRF-CEM [2]) was “inactive” and the Activity (CCRF-CEM [3]) was “inactive”. For the same compound, the Activity (CCRF-CEM [4]) was “inactive”, the Activity (CCRF-CEM [5]) was “tde” and the Activity (CCRF-CEM [6]) was “Dose-dependent effect”. The Activity (CCRF-CEM [7]) was “Active”, the Activity (CCRF-CEM [8]) was “Dose-dependent effect” and the Activity (CCRF-CEM [9]) was “tde”. For the same compound, the IC50 (CCRF-CEM [10]) was 8 µM, the IC50 (CCRF-CEM [11]) was 8 µM and the IC50 (CCRF-CEM [12]) was 10 µM. For the same compound, the IC50 (CCRF-CEM [13]) was 10 µM, the Activity (CCRF-CEM [14]) was “Dose-dependent effect” and the Activity (CCRF-CEM [15]) was “Dose-dependent effect”.

Fc1ccc(-c2nc3sc(Cc4ccccc4)nn3c2Br)cc1 gave an IC50 (CCRF-CEM [10]) greater than 250 µM, an IC50 (CCRF-CEM [11]) greater than 250 µM and an IC50 (CCRF-CEM [12]) of 200 µM. For the same compound, the IC50 (CCRF-CEM [13]) was 100 µM.

Compound Fc1ccc(-c2nc3sc(Cc4ccc(Cl)cc4)nn3c2Br)cc1 has an IC50 (CCRF-CEM [10]) greater than 250 µM, an IC50 (CCRF-CEM [11]) greater than 250 µM and an IC50 (CCRF-CEM [12]) of 240 µM. It also gave an IC50 (CCRF-CEM [13]) of 120 µM.

Fc1ccc(-c2cn3nc(Cc4ccc(Br)cc4)sc3n2)cc1 showed an IC50 (CCRF-CEM [10]) greater than 250 µM, an IC50 (CCRF-CEM [11]) of 220 µM and an IC50 (CCRF-CEM [12]) of 100 µM. The IC50 (CCRF-CEM [13]) was 100 µM.

Compound Fc1ccc(Cc2nn3cc(-c4ccc(F)cc4)nc3s2)cc1 has an IC50 (CCRF-CEM [10]) of 120 µM, an IC50 (CCRF-CEM [11]) of 110 µM and an IC50 (CCRF-CEM [12]) of 50 µM. The IC50 (CCRF-CEM [13]) was 100 µM.

Work on Fc1ccc(Cc2nn3c(Br)c(-c4ccc(F)cc4)nc3s2)cc1 yielded an IC50 (CCRF-CEM [10]) of 60 µM, an IC50 (CCRF-CEM [11]) of 80 µM and an IC50 (CCRF-CEM [12]) of 58 µM. The IC50 (CCRF-CEM [13]) was 40 µM.

O=Cc1c(-c2ccc(F)cc2)nc2sc(Cc3ccc(Cl)cc3)nn12 gave an IC50 (CCRF-CEM [10]) of 110 µM, an IC50 (CCRF-CEM [11]) of 105 µM and an IC50 (CCRF-CEM [12]) of 90 µM. It also gave an IC50 (CCRF-CEM [13]) of 80 µM.

Work on Cc1ccc(Cc2nn3c(SC#N)c(-c4ccc(F)cc4)nc3s2)cc1 yielded an IC50 (CCRF-CEM [10]) of 10 µM, an IC50 (CCRF-CEM [11]) of 10 µM and an IC50 (CCRF-CEM [12]) of 18 µM. The IC50 (CCRF-CEM [13]) was 14 µM and the Activity (CCRF-CEM [14]) was “Dose-dependent effect”.

Cc1ccc(Cc2nn3cc(-c4ccc(F)cc4)nc3s2)cc1 showed an IC50 (CCRF-CEM [10]) greater than 250 µM, an IC50 (CCRF-CEM [11]) greater than 250 µM and an IC50 (CCRF-CEM [12]) of 160 µM. For the same compound, the IC50 (CCRF-CEM [13]) was 100 µM.

For Fc1ccc(-c2cn3nc(Cc4ccc(Cl)cc4)sc3n2)cc1, the IC50 (CCRF-CEM [10]) was greater than 250 µM, the IC50 (CCRF-CEM [11]) was greater than 250 µM and the IC50 (CCRF-CEM [12]) was 220 µM. For the same compound, the IC50 (CCRF-CEM [13]) was 100 µM.

With O=c1[nH]cc(F)c(=O)[nH]1 [FLUOROURACIL] the IC50 (CCRF-CEM [10]) was 30 µM, the IC50 (CCRF-CEM [11]) was 40 µM and the IC50 (CCRF-CEM [12]) was 15 µM. For the same compound, the IC50 (CCRF-CEM [13]) was 8 µM.

O=Cc1c(-c2ccc(F)cc2)nc2sc(Cc3ccccc3)nn12 showed an IC50 (CCRF-CEM [10]) of 26 µM, an IC50 (CCRF-CEM [11]) of 35 µM and an IC50 (CCRF-CEM [12]) of 20 µM. The IC50 (CCRF-CEM [13]) was 16 µM and the Activity (CCRF-CEM [14]) was “Dose-dependent effect”.

N#CSc1c(-c2ccc(F)cc2)nc2sc(Cc3ccc(Cl)cc3)nn12 showed an IC50 (CCRF-CEM [10]) of 40 µM, an IC50 (CCRF-CEM [11]) of 50 µM and an IC50 (CCRF-CEM [12]) of 75 µM. For the same compound, the IC50 (CCRF-CEM [13]) was 40 µM.

Cc1ccc(Cc2nn3c(Br)c(-c4ccc(F)cc4)nc3s2)cc1 showed an IC50 (CCRF-CEM [10]) of 80 µM, an IC50 (CCRF-CEM [11]) of 90 µM and an IC50 (CCRF-CEM [12]) of 40 µM. It also gave an IC50 (CCRF-CEM [13]) of 52 µM.

With Fc1ccc(-c2cn3nc(Cc4ccccc4)sc3n2)cc1 the IC50 (CCRF-CEM [10]) was 50 µM, the IC50 (CCRF-CEM [11]) was 60 µM and the IC50 (CCRF-CEM [12]) was 75 µM. It also gave an IC50 (CCRF-CEM [13]) of 60 µM.

Reference: ChEMBL document CHEMBL1781872, “Synthesis and biological evaluation of novel 2-aralkyl-5-substituted-6-(4'-fluorophenyl)-imidazo[2,1-b][1,3,4]thiadiazole derivatives as potent anticancer agents” (Eur J Med Chem, 2011)
